We go through 1 compound from ChEMBL document CHEMBL1138351, “Small, potent, and selective diaryl phosphonate inhibitors for urokinase-type plasminogen activator with in vivo antimetastatic properties” (J Med Chem, 2007).

The target of series [1] is Plasminogen (Mus musculus, UniProt P20918). The series is described as follows: Inhibition of mouse plasmin.
The target of series [2] is Tissue-type plasminogen activator (Homo sapiens, UniProt P00750). The experiment in a line: Inhibition of human recombinant tPA.
Chain of Tissue-type plasminogen activator (P00750 whole entry): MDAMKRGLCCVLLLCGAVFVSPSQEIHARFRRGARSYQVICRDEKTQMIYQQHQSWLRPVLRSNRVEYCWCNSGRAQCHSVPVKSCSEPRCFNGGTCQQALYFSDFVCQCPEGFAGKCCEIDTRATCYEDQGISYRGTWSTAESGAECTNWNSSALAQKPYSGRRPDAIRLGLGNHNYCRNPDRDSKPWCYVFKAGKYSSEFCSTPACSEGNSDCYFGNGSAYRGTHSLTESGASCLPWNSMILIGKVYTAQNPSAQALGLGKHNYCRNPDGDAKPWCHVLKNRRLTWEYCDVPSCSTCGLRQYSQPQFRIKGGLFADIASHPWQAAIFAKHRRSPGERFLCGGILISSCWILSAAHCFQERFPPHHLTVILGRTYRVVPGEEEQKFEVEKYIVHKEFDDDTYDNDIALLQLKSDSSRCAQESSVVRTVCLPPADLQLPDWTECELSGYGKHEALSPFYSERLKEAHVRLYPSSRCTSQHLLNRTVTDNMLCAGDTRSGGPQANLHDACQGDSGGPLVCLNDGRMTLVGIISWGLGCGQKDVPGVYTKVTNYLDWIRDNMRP
Series [3] addresses Plasminogen (Homo sapiens, UniProt P00747). The experiment in a line: Inhibition of human plasmin. The essentials: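 Plasmin from human plasma at about 5 mU was preincubated with inhibitor (0–250 µM final) for 15 min at 37 °C. Substrate was S-2366 at 580 µM in Tris pH 7.4. Initial rate was read at 405 nm, in duplicate. IC50 came from a four-parameter logistic fit.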
The nature of series [4]: Distribution coefficient, log D in octanol and phosphate buffer saline at pH 7.4. The series is classed as physicochemical. As to conditions: octanol/phosphate buffered saline. Summed up:
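A 10 mM DMSO stock was added to a 1:1 octanol/PBS pH 7.4 mixture. Measured in duplicate.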

Series [5] in a line: Chemical stability assessed as half life of hydrolysis at pH 8.8. The series is classed as physicochemical. As to conditions: buffer.
Series [6] in a line: Antitumor activity aganist Brown Norwegian rat bearing BN472 tumor assessed as reduction of tumor size at 0.1 mg/kg, ip administered once daily after 4 days of tumor transplantation for 17 to 18 days relative to control. The series is classed as functional. On the set-up: scale not given: the % may be the effect or the level left. As to conditions: route intraperitoneal. Summed up: (§1)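 Rats bearing orthotopic BN472 breast tumours (grown three days) were dosed i.p. daily from day 4 for 17–18 days at 0.1 or 1 mg/kg. Vehicle-only i.p. controls were included. Tumour size and tumour weight were measured at the end of the treatment period and compared with controls.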

The nature of series [7]: Antitumor activity aganist Brown Norwegian rat bearing BN472 tumor assessed as reduction of tumor weight at 0.1 mg/kg, ip administered once daily after 4 days of tumor transplantation for 17 to 18 days relative to control. It counts as functional. Also on record: scale not given: the % may be the effect or the level left. Particulars: route intraperitoneal. The essentials:
as §1

Series [8] can be described thus: Antitumor activity against Brown Norwegian rat bearing BN472 tumor assessed as reduction of tumor weight at 1 mg/kg, ip administered once daily after 4 days of tumor transplantation for 17 to 18 days relative to control. It counts as functional. Also on record: scale not given: the % may be the effect or the level left. Particulars: route intraperitoneal. The essentials: as §1

Series [9] relates to Rattus norvegicus. The series is described as follows: Toxicity in Brown Norwegian rat bearing BN472 tumor assessed as effect on body weight at 0.1 mg/kg, ip administered once daily after 4 days of tumor transplantation for 17 to 18 days relative to control. It counts as organism-based. On the set-up: dose 0.1 mg/kg, route intraperitoneal. As to conditions: in vivo. The essentials: (§2)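 Orthotopic BN472 breast tumour model in rats. Daily i.p. dosing at 0.1 or 1 mg/kg started on day 4 and ran 17–18 days, with vehicle-only i.p. controls. Side effects were assessed from body weight and the weights of several organs, compared with controls.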

For series [10], the system named is Rattus norvegicus. The series is described as follows: Toxicity in Brown Norwegian rat bearing BN472 tumor assessed as increase in lung weight at 0.1 mg/kg, ip administered once daily after 4 days of tumor transplantation for 17 to 18 days relative to control. The series is classed as organism-based. Also on record: dose 0.1 mg/kg, route intraperitoneal. As to conditions: in vivo. The essentials: as §2

For series [11], the system named is Rattus norvegicus. The experiment in a line: Toxicity in Brown Norwegian rat bearing BN472 tumor assessed as decrease in spleen weight at 1 mg/kg, ip administered once daily after 4 days of tumor transplantation for 17 to 18 days relative to control. The series is classed as organism-based. Also on record: dose 1 mg/kg, route intraperitoneal; scale not given: the % may be the effect or the level left. As to conditions: in vivo. The essentials: as §2

The structures appear in SMILES notation.

Chain of Plasminogen (Mus musculus, UniProt P20918) (P20918 98-581 limits assumed): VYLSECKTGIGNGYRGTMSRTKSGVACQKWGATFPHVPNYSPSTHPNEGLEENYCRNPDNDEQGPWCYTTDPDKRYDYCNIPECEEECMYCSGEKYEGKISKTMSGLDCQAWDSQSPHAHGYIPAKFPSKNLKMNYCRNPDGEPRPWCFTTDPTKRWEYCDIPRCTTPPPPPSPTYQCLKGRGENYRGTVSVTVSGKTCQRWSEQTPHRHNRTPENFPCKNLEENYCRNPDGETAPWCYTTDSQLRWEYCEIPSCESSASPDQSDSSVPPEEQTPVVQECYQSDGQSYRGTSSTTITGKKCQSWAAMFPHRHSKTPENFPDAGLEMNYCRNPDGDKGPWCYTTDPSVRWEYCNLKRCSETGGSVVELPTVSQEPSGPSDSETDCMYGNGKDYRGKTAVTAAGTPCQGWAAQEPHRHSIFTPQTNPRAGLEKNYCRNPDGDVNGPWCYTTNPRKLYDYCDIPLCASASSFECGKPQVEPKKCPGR
Chain of Plasminogen (Mus musculus, UniProt P20918) (P20918 582-812 limits assumed): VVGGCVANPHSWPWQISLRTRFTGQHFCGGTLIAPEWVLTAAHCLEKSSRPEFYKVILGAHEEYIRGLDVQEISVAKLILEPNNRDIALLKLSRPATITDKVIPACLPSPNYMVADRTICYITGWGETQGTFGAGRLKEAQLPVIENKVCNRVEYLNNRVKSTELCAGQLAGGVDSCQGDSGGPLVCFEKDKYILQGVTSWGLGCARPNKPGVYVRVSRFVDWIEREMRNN
Chain of Plasminogen (Homo sapiens, UniProt P00747) (P00747 97-580 limits assumed): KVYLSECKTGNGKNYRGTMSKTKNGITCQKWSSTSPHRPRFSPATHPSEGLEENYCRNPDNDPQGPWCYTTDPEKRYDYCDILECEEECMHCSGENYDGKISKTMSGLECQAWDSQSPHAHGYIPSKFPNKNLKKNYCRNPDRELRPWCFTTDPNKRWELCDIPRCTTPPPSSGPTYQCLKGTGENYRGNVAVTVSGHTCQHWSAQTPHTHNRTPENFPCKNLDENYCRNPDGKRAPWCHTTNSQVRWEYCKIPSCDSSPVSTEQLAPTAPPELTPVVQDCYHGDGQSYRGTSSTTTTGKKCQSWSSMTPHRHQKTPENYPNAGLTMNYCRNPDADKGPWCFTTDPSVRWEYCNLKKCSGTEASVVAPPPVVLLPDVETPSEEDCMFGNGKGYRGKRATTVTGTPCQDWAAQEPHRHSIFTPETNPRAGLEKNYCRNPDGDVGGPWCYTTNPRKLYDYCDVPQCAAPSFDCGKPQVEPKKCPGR
Chain of Plasminogen (Homo sapiens, UniProt P00747) (P00747 581-810 limits assumed): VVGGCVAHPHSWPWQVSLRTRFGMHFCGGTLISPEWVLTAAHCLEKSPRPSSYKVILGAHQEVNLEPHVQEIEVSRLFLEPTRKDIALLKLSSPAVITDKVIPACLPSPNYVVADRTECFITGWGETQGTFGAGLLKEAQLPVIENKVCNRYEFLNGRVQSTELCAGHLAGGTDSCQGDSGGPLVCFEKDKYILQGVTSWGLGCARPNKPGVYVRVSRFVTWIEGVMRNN

The term IC50 denotes the concentration at which inhibition is half-maximal. What is called logD is the decadic logarithm of the distribution of all forms, ionised or not, between an organic phase and buffer at a given pH. As usually defined, the half-life is the time in which the quantity being followed falls by half. On to `COC(=O)NC(Cc1ccc(NC(=N)N)cc1)P(=O)(Oc1ccc(NC(C)=O)cc1)Oc1ccc(NC(C)=O)cc1` (stereo unspecified), for which the IC50 in series [1] worked out at 4.8 µM; in series [2], 6.1 µM; in [3], 2800 nM. Further, the logD in [4] is -0.08. Moreover, in [5], the half-life is 180 min. Moreover, the Activity in series [6] worked out at 10%; in series [7] it was 15%; in series [8], 17%; in series [9], 163.5 g; in [10], 18%; in series [11], 10%.
